{"source": "ChEMBL document CHEMBL1157200", "about": "“Carboxymethylated pyridoindole antioxidants as aldose reductase inhibitors: Synthesis, activity, partitioning, and molecular modeling” (Bioorg Med Chem, 2008)", "key": {"[1]": {"target": "T1, Aldo-keto reductase family 1 member B1 (Rattus norvegicus, UniProt P07943)", "experiment": "Inhibition of Wistar rat lens aldose reductase 2", "method_in_brief": "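Lens ALR2 partially purified from male Wistar rats (8–9 weeks). Reaction: 4.67 mM D,L-glyceraldehyde, 0.11 mM NADPH, 0.067 M phosphate pH 6.2; started with substrate, NADPH loss at 340 nm read 4 min after 1 min lag at 30 °C. Blank lacks substrate and includes inhibitor. IC50 from semilog curves, ≥4 concentrations giving 25–75% inhibition.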"}, "[2]": {"target": "T1, Aldo-keto reductase family 1 member B1", "experiment": "Inhibition of Wistar rat lens aldose reductase 2 using D,L-glyceraldehyde as substrate", "method_in_brief": "(§1)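 Kinetic mode of rat lens ALR2 inhibition from double-reciprocal plots of initial velocity, with D,L-glyceraldehyde or NADPH concentration varied, with or without inhibitor (e.g. 20 µM); NADPH consumption read at 340 nm. Kinetic parameters given as mean ± SD of at least three experiments.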"}, "[3]": {"experiment": "Inhibition of Wistar rat kidney aldose reductase 1", "method_in_brief": "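ALR1 partially purified from male Wistar rat kidney by ammonium sulfate fractionation and DEAE treatment. NADPH consumption followed at 340 nm with 20 mM D-glucuronate and 0.12 mM NADPH in 0.1 M phosphate pH 7.2 at 37 °C; inhibitor also in blank. IC50 from linear part of semilog curves, ≥4 concentrations spanning 25–75% inhibition.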"}, "[4]": {"experiment": "Lipophilicity in 1-octanol/phosphate buffer at pH 7.4 assessed as distribution ratio by shake flask method", "assay_type": "physicochemical", "conditions": "octanol/water", "method_in_brief": "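Shake-flask method at room temperature with mutually saturated phases: compound 100 µM final in 0.1 M phosphate buffer pH 7.4 containing 0.15 M KCl, shaken with 1-octanol for 3 h. Phases separated by 1 h centrifugation; both measured by UV spectrophotometry. D is organic/aqueous total concentration; mean ± SD of ≥3 experiments.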"}, "[5]": {"target": "T1, Aldo-keto reductase family 1 member B1", "experiment": "Inhibition of Wistar rat lens aldose reductase 2 using NADPH as substrate", "method_in_brief": "as §1"}, "[6]": {"experiment": "Dissociation constant, acidic pKa of compound", "assay_type": "physicochemical", "method_in_brief": "(§2)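 Potentiometric titration with glass/saturated calomel electrodes: compound about 2 mM in water, acidified with 0.1 M HCl to pH about 1.8, titrated with 0.1 M NaOH at 22 °C ± 1 °C, ionic strength held at 0.1 M with KCl.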"}, "[7]": {"experiment": "Dissociation constant, basic pKa of compound", "assay_type": "physicochemical", "method_in_brief": "as §2"}, "[8]": {"experiment": "Antioxidant activity assessed as inhibition of AAPH-induced peroxidation of DOPC liposome after 80 mins by thiocyanate method", "assay_type": "functional", "method_in_brief": "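DOPC unilamellar liposomes (0.8 mM final) in 20 mM phosphate buffer pH 7.4 with AAPH initiator (10 mM final) and varying test concentrations at 50 °C. Aliquots extracted with ice-cold CHCl3/MeOH (2:1) containing BHT; lipid hydroperoxides measured by thiocyanate method, absorbance at 500 nm. IC50 taken at 80 min.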"}}}
{"compound": "O=C([O-])Cc1ccc2[nH]c3c(c2c1)CN(CCc1ccccc1)CC3.[K+]", "values": [{"measurement": "IC50", "setting": "[1]", "result": 16.7, "unit": "µM"}, {"measurement": "Ki", "setting": "[2]", "result": 17.7, "unit": "µM"}, {"measurement": "IC50", "setting": "[3]", "result": 603, "unit": "µM"}, {"measurement": "D", "setting": "[4]", "result": 0.51}, {"measurement": "Ki", "setting": "[5]", "result": 10.5, "unit": "µM"}]}
{"compound": "CN1CCc2[nH]c3ccc(CC(=O)[O-])cc3c2C1.[K+]", "values": [{"measurement": "IC50", "setting": "[1]", "result": 54, "unit": "µM"}, {"measurement": "IC50", "setting": "[3]", "result": 3080, "unit": "µM"}, {"measurement": "D", "setting": "[4]", "result": 0.13}]}
{"compound": "O=C([O-])Cc1ccc2[nH]c3c(c2c1)CN(Cc1ccccc1)CC3.[K+]", "values": [{"measurement": "IC50", "setting": "[1]", "result": 18.2, "unit": "µM"}, {"measurement": "Ki", "setting": "[2]", "result": 17.9, "unit": "µM"}, {"measurement": "IC50", "setting": "[3]", "result": 328, "unit": "µM"}, {"measurement": "D", "setting": "[4]", "result": 0.35}, {"measurement": "pKa", "setting": "[6]", "result": 4.34}, {"measurement": "pKa", "setting": "[7]", "result": 8.65}, {"measurement": "Ki", "setting": "[5]", "result": 11, "unit": "µM"}]}
{"compound": "CN1CC[C@@H]2Nc3ccc(CC(=O)[O-])cc3[C@@H]2C1.[K+]", "note": "(racemic)", "values": [{"measurement": "IC50", "setting": "[1]", "result": 381, "unit": "µM"}, {"measurement": "D", "setting": "[4]", "result": "< 0.1"}]}
{"compound": "O=C([O-])Cc1ccc2c(c1)[C@@H]1CN(Cc3ccccc3)CC[C@@H]1N2.[Na+]", "note": "(racemic)", "values": [{"measurement": "IC50", "setting": "[1]", "result": 266, "unit": "µM"}, {"measurement": "IC50", "setting": "[3]", "result": "> 3000", "unit": "µM"}, {"measurement": "IC50", "setting": "[8]", "result": 75.6, "unit": "µM"}, {"measurement": "D", "setting": "[4]", "result": 0.2}]}
{"compound": "Cc1ccc2[nH]c3c(c2c1)CN(C)CC3", "note": "[DEHYDROSTOBADINE]", "values": [{"measurement": "IC50", "setting": "[1]", "result": "> 1000", "unit": "µM"}, {"measurement": "IC50", "setting": "[8]", "result": 72.7, "unit": "µM"}, {"measurement": "D", "setting": "[4]", "result": 6}]}
{"compound": "Cc1ccc2c(c1)[C@H]1CN(C)CC[C@H]1N2", "note": "[STOBADINE]", "values": [{"measurement": "IC50", "setting": "[1]", "result": "> 1000", "unit": "µM"}, {"measurement": "IC50", "setting": "[8]", "result": 25.3, "unit": "µM"}, {"measurement": "D", "setting": "[4]", "result": 2.5}]}
{"compound": "Cc1c(C)c2c(c(C)c1O)CCC(C)(C(=O)O)O2", "note": "(stereo not given) [TROLOX]", "values": [{"measurement": "IC50", "setting": "[8]", "result": 93.5, "unit": "µM"}]}
{"compound": "CCCC(CCC)C(=O)O", "note": "[VALPROIC ACID]", "values": [{"measurement": "IC50", "setting": "[3]", "result": 56.1, "unit": "µM"}]}
{"compound": "O=C(O)Cc1nn(Cc2nc3cc(C(F)(F)F)ccc3s2)c(=O)c2ccccc12", "note": "[ZOPOLRESTAT]", "values": [{"measurement": "IC50", "setting": "[1]", "result": 0.005, "unit": "µM"}]}
